pIC50: −log10 of the molar value. Active and inactive are the calls of the source. The rule behind the calls is not given here.
Key:
[1] = system: T-24; assay: Up-regulation of RIPK2 expression in human T24 cells at 7.5 to 10 uM measured after 16 hrs by Western blot analysis; assay type: functional, cell-based; conditions: dose 7.5-10 µM
[2] = Clearance in Sprague-Dawley rat at 12 mg/kg, IG measured HPLC analysis; assay type: ADME, organism-based; conditions: in vivo, po
[3] = system: T-24; assay: Induction of intracellular reactive oxygen species production in human T24 cells assessed as ROS level at 10 uM measured after 16 hrs by flow cytometry analysis; assay type: functional, cell-based
In short: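 After 16 h treatment, floating and adherent T24 cells pooled and loaded with DCFH-DA (final 10 μM) for 30 min at 37 °C in the dark, washed, resuspended in PBS and analyzed by flow cytometry; fluorescence also quantified by luminescence spectrometry. ROS expressed relative to control; mean ± S.D. of three independent experiments.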

[4] = system: T-24; assay: Up-regulation of RIPK1 expression in human T24 cells at 7.5 to 10 uM measured after 16 hrs by Western blot analysis; assay type: functional, cell-based; conditions: dose 7.5-10 µM
[5] = system: T-24; assay: Down-regulation of VEGFR-1 mRNA expression in human T24 cells at 5 to 10 uM measured by RT-PCR analysis; assay type: functional, cell-based; conditions: dose 5-10 µM
[6] = system: T-24; assay: Down-regulation of p-MLKL expression in human T24 cells at 7.5 to 10 uM measured in presence of 60 uM Nec-1 after 16 hrs by Western blot analysis; assay type: functional, cell-based; conditions: dose 7.5-10 µM
In short: (§1)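 T24 cells co-incubated 16 h with or without Nec-1 (60 μM). Lysates quantified by BCA, 40 μg protein resolved by SDS-PAGE, transferred to PVDF, probed with primary and peroxidase-conjugated secondary antibodies, detected by ECL. Band gray values normalized to β-actin loading control.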

[7] = Clearance in Sprague-Dawley rat at 6 mg/kg, IG measured HPLC analysis; assay type: ADME, organism-based; conditions: in vivo, po
[8] = system: T-24; assay: Induction of apoptosis in human T24 cells assessed as increase in cleaved caspase-3 expression at 0 to 5 uM measured by Western blot analysis; assay type: functional, cell-based; conditions: dose 0-5 µM
In short: (§2)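 Apoptosis-related proteins measured by Western blot in T24 lysates: 40 μg protein per lane by SDS-PAGE, PVDF transfer, primary and peroxidase-linked secondary antibodies, ECL detection, densitometry of gray values with β-actin as loading control.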

[9] = Half-life in Sprague-Dawley rat at 12 mg/kg, IG measured HPLC analysis; assay type: ADME, organism-based; conditions: in vivo, po
[10] = system: T-24; assay: Down-regulation of p-RIPK1 expression in human T24 cells at 7.5 to 10 uM measured in presence of 60 uM Nec-1 after 16 hrs by Western blot analysis; assay type: functional, cell-based; conditions: dose 7.5-10 µM; in short: as §1
[11] = system: T-24; assay: Down-regulation of RIPK3 expression in human T24 cells at 7.5 to 10 uM measured in presence of 60 uM Nec-1 after 16 hrs by Western blot analysis; assay type: functional, cell-based; conditions: dose 7.5-10 µM; in short: as §1
[12] = Selectivity index, ratio IC50 for antiproliferative activity against human HCV-29 cells over IC50 for antiproliferative activity against human T24 cells; assay type: toxicity, cell-based; conditions: HCV-29 cells versus T24 cells
In short: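 MTT assay, 48 h exposure at final 1–40 μM in T24 and normal bladder epithelial HCV29 cells (5 × 10^3/well, seeded overnight, 37 °C). MTT added for 4 h and formazan dissolved in DMSO. IC50 taken relative to untreated control, four parallel samples. SI = IC50(HCV29)/IC50(T24).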

[13] = system: T-24; assay: Up-regulation of MLKL mRNA expression in human T24 cells at 7.5 to 12.5 uM measured by RT-PCR analysis; assay type: functional, cell-based; conditions: dose 7.5-12.5 µM
In short: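 Total T24 RNA extracted with TRIzol. RT-PCR normalized to GAPDH, relative expression by 2−ΔΔCt versus control. Incubation 16 h for RIPK1/RIPK3/MLKL. At least three independent experiments, each in triplicate.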

[14] = system: T-24; assay: Induction of apoptosis in human T24 cells assessed as decrease in Bcl-2 expression at 5 to 7.5 uM measured by Western blot analysis; assay type: functional, cell-based; conditions: dose 5-7.5 µM; in short: as §2
[15] = system: T-24; assay: Up-regulation of p-RIPK3 expression in human T24 cells at 7.5 to 10 uM measured after 16 hrs by Western blot analysis; assay type: functional, cell-based; conditions: dose 7.5-10 µM
[16] = system: T-24; assay: Antiproliferative activity against human T24 cells measured after 72 hrs by MTT assay; assay type: functional, cell-based; conditions: T-24, 72 h
In short: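 Cells seeded 5 × 10^3 per well, grown overnight at 37 °C, then exposed to compound at final 1–40 μM (1, 2.5, 5, 7.5, 10, 12.5, 15, 20, 30, 40 μM) for the stated period. MTT added, 4 h at 37 °C, formazan dissolved in DMSO, absorbance read. IC50 = concentration killing 50% of cells relative to untreated control; mean ± S.D. of four independent experiments.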

[17] = Absorption rate constant in Sprague-Dawley rat at 12 mg/kg, IG measured HPLC analysis; assay type: ADME, organism-based; conditions: in vivo, po

O=C(Nc1ccc(C(F)(F)F)cc1)Nc1cccc(CNc2nccnc2Cl)c1
Activity [1]: Active | CL/F [2]: 0.659 mL/min | Activity [3]: Active | Activity [4]: Active | Activity [5]: Active | Activity [6]: Active | CL/F [7]: 0.811 mL/min | Activity [8]: Active | half-life [9]: 7.17 h | Activity [10]: Active | Activity [11]: Active | SI [12]: 6.56 | Activity [13]: Active | Activity [14]: Active | Activity [15]: Active | pIC50 [16]: 5.45 | Ka [17]: 0.107 h⁻¹

Reference: ChEMBL document CHEMBL5104108, “Concise synthesis and biological activity evaluation of novel pyrazinyl-aryl urea derivatives against several cancer cell lines, which can especially induce T24 apoptotic and necroptotic cell death” (RSC Med Chem, 2022)
